An excerpt weighted towards active compounds, which were near 1.5% of everything screened.
CendR NRP1 mod = modulators of CendR peptide binding to NRP-1, primary screen, biochemical, fluorescence polarization, uHTS; Neuropilin-1 (Homo sapiens), O14786; FAM-RPARPAR peptide binding to NRP-1; AID 602438, 2012; 360,000 tested, 0.85% active; inhibition, % at 25 µM;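 active means inhibition or corrected inhibition above about 18%, plus a signal ratio from 0.5 to 1.5, limit read from the data, passing the limit was not always enough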
Target sequence (O14786 whole entry, looked up): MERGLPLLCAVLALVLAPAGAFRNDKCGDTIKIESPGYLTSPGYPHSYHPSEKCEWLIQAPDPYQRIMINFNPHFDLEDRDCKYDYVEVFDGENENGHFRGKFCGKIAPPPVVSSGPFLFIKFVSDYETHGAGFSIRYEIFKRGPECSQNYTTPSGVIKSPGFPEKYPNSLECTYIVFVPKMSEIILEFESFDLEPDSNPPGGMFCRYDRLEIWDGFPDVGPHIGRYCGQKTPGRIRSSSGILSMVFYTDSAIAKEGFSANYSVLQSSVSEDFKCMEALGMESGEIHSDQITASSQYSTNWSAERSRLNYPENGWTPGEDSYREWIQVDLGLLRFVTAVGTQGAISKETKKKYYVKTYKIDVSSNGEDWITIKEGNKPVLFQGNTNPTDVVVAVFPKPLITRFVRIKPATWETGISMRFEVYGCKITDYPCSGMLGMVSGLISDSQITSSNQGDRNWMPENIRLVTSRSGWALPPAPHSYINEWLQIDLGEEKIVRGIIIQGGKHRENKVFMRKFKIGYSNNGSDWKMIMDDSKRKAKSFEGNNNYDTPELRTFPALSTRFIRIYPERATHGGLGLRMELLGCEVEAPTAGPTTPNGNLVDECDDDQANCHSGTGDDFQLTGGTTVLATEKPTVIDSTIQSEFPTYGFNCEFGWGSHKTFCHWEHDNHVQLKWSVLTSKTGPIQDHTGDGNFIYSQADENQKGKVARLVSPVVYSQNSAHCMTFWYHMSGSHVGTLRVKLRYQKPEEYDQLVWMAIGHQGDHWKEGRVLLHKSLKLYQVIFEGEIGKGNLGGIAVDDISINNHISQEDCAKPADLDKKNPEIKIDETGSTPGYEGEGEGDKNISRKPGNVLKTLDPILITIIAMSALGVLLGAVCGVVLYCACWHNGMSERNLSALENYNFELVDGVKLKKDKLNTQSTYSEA
Fh CTSL1 inh = Fasciola hepatica cathepsin L1 inhibitors, primary screen, counter-screen for PFM18AAP inhibitor project, biochemical, QFRET, fluorogenic peptide substrate; recombinant F. hepatica cathepsin L1, Z-Leu-Arg-MCA fluorescence; inhibition, % at 5.96 µM; 300,000 tested, 0.49% active; AID 1906, 2009;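 active means inhibition above the mean of all tested compounds plus 3 SD, set per screening campaign, cut at about 17% in these data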;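 further: 0% = plate median of test compound wells and 100% = 1 µM Z-Phe-Ala-diazomethylketone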
DAGLB inh = DAGLB lipase inhibitors, primary screen, biochemical, fluorescence, HTS. Diacylglycerol lipase-beta (Homo sapiens), Q8NCG7. HEK293T DAGLB membrane lysate, EnzChek fluorogenic substrate. inhibition, % at 5.17 µM. 340,000 tested, 0.059% active. AID 504411, 2011; in the data active means inhibition above about 34%;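 further: 0% = enzyme with vehicle and 100% = wells lacking enzyme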
MT1-MMP act inh = blockers of MT1-MMP proenzyme processing, primary screen, HT1080 RFP-PRO-GFP cells, GFP/RFP fluorescence | Matrix metalloproteinase-14 (Homo sapiens), P50281 | GFP/RFP ratio fluorescence, overnight; percent of plate control window, DMSO zero | GFP/RFP ratio change, % at 20 µM | 360,000 tested, 0.061% active;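 active means GFP/RFP ratio change of at least 30% with cell ATP level not reduced by more than half and red fluorescence within 50% of control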
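Test system: HT1080 cells expressing an RFP-PRO-GFP fluorescent reporter construct / Compound dosing: single-point 20 µM compound, 1% DMSO / Schedule: cells overnight before dosing, compound overnight, 37 °C, 5% CO2 / Evaluation: GFP/RFP fluorescence ratio / Control set: DMSO and RFP-L50D-GFP cell wells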
UCH37 inh = inhibitors of human UCH37 deubiquitinase, primary screen, biochemical, Ub-AMC cleavage, fluorescence | AID 588478, 2011 | purified proteasome/UCH37 | inhibition, % (test concentration not listed) | 330,000 tested, 0.33% active;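 active means mean inhibition over replicate wells above about 20%, limit read from the data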;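 further: 0% = compound-free wells with enzyme and 100% = wells lacking proteasome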
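assay system = human UCH37 enzyme supplied as purified proteasome complex | amount = proteasome at 0.15 nM in the dispensed enzyme solution | schedule = 30 min compound-proteasome preincubation then 25 min substrate reaction, room temperature | measured by = fluorescence, ex 355 nm, em 460 nm | benchmarks = no-proteasome wells (full inhibition) and compound-free wells (no inhibition)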
DAGLB confirm = DAGLB lipase inhibitors, retest, confirmation, biochemical, fluorescence, HEK293T membranes | AID 504445, 2011 | inhibition, % at 5.17 µM | HEK293T DAGLB membrane lysate, EnzChek fluorogenic substrate | shares compounds with DAGLB inh | 190 tested, 73% active;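 active means mean inhibition over triplicate wells above a set limit taken from the primary lipase screen, cut at about 34% in these data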;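 further: 0% = DAGLB with DMSO and 100% = wells lacking DAGLB enzyme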
* = called active by the depositor; . = no result given.

SMILES | CendR NRP1 mod | Fh CTSL1 inh | DAGLB inh | MT1-MMP act inh | UCH37 inh | DAGLB confirm
Nc1nnc(SCC(=O)Nc2sc3c(c2C(=O)c2ccccc2)CCCC3)s1 | 3 | 5 | 5 | -5 | 0 | .
O=C(NCCN1CCOCC1)/C(=C/c1ccccc1)NC(=O)c1ccccc1 | -4 | 0 | 0 | 2 | 1 | .
CC(CCC(C)C(C)(C)C)[C@@H]1CC[C@H]2C3C[C@H](OS(O)(=S)=S)[C@H]4C[C@H](OS(O)(=S)=S)[C@@H](OS(O)(=S)=S)C[C@]4(C)[C@H]3CC[C@]12C (stereo partly drawn) (tested in a mixture with another compound) | 36* | . | 35* | 13 | . | 34*
NS(=O)(=O)c1ccc(N=Nc2c(O)ccc3ccccc23)cc1 | -6 | 2 | 37* | 1 | 5 | 47*
Cc1ccc(S(=O)(=O)/N=C2\C=C(Nc3cccc(C(=O)O)c3)C(=O)c3ccccc32)cc1 | 45* | 63* | 37* | 30 | . | 40*
COCCNC(=O)C(=O)NN=C(C)CC(=O)Nc1cccc(C(F)(F)F)c1 | . | . | . | . | 3 | .
CCN(CCO)c1ncnc2onc(-c3ccc(F)cc3)c12 | 8 | 9 | 4 | 0 | -2 | .
CC1(C)C(=O)N(c2ccccc2)C1c1ccccc1O (stereo not drawn) | 2 | -5 | 2 | 1 | 1 | .
Cn1cc(/C=C2\SC(=O)NC2=S)c2ccccc21 | -1 | 5 | 37* | -8 | 7 | 54*
Cc1cccc(C=NNC(=O)NC2CCCCC2)c1 | . | . | . | . | 3 | .
CC(C)(C)c1ccc(S(=O)(=O)/N=C2\C=C(NS(=O)(=O)c3ccccc3)C(=O)c3ccccc32)cc1 | 19 | -4 | 39* | 10 | . | 64*
CC(C1SC(=S)NC1=O)C1SC(=S)NC1=O (stereo not drawn) | -174 | . | 44* | -65 | . | 37*
Cc1cc(NC(=O)CN(C)CC(=O)Nc2ccc(Cl)c(C(F)(F)F)c2)no1 | -6 | . | -2 | 3 | 3 | .
COc1ccccc1/C=C/C=Nn1c(-c2ccc(F)cc2)n[nH]c1=S | . | . | . | . | 4 | .
O=C(OCc1ccccc1)c1cnc(Cl)c(Cl)c1 | 19 | 6 | -8 | -1 | 2 | .
Cc1ccc(C=Nc2sc3c(c2C#N)CCC3)s1 | . | . | . | . | 2 | .
CCn1c(SCC(=O)NN=C/C=C\c2ccco2)nc2ccccc21 | . | . | . | . | 4 | .
CCCCc1ccc(C2C3=C(CC(C)(C)CC3=O)NC3=C2C(=O)c2ccccc23)cc1 (stereo not drawn) | -11 | 2 | 46* | -26 | 5 | 33
NC(=O)CC(NC(=O)c1ccc(Br)cc1)c1ccc(NCCc2ccc(F)cc2)c([N+](=O)[O-])c1 (stereo not drawn) | -24 | 0 | 39* | 14 | 0 | 76*
CCSC1=NC(=O)/C(=C2/C=Cc3ccccc3N2CC)S1 | -10 | 6 | 37* | 24 | -1 | 41*
O=C(NN=Cc1ccccc1[N+](=O)[O-])c1cnccn1 | . | . | . | . | 7 | .
CC1=C(O)C(=O)C(c2c(C)cc(C)c(Br)c2C)=C(O)C1=O | -12 | . | 43* | 9 | . | 33
Nc1c(S(=O)(=O)O)cc(NC(=O)c2ccccc2)c2c1C(=O)c1ccccc1C2=O | 27* | 6 | 61* | 57* | 33* | 72*
N#C/C(=C\c1ccc(O)c([N+](=O)[O-])c1)c1nc2ccccc2s1 | -127 | . | 38* | 2 | 5 | 39*
O=C(c1cnc2n(c1=O)CCS2)N1CCc2ccccc21 | 5 | 3 | 3 | -3 | 3 | .
Cc1ccc(-c2nnc(SCC(=O)NN=Cc3ccccc3C(=O)O)n2-c2ccccc2)cc1 | . | . | . | . | 5 | .
COc1nc(NN=Cc2ccc(-c3ccccc3[N+](=O)[O-])o2)nc(N2CCOCC2)n1 | . | . | . | . | 4 | .

Bioassay records as filed in PubChem BioAssay.
